Assay: Toxicity liver stage against HepG2, at 10uM
Type: cell-based
Design: test concentration 10 uM, cell line HepG2-A16-CD81EGFP
Details: human, HepG2-A16-CD81EGFP cells; read-out: INHIBITION
Outline: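 Uninfected HepG2-A16-CD81EGFP cells, 3 × 10^3 per well, 1536-well, plated on prespotted compound at 10 μM final, parasite-free screening media added to match infected plates; puromycin 10 μM positive, DMSO 0.5% negative; run in parallel with 48 h PbLuc assay at 37 °C, 5% CO2; viability by CellTiter-Glo luminescence, normalized to controls.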

Row | SMILES | cytotoxicity at 10 µM [%]
1 | COc1ccc(NC(=O)c2cnc(C3CCN(C)CC3)nc2C)cc1 | -1.46
2 | Cc1ccc2c(n1)N(Cc1cccnc1)CCN(C1CCOCC1)C2 | -71.6
3 | Cc1ccc(C(CNCc2cccc3c2OCO3)N2CCOCC2)o1 (stereo unspecified) | -38.9
4 | Cc1ccc(CSCCn2nc3ccccn3c2=O)cc1 | 5.64
5 | COC(=O)c1sc2cccc(F)c2c1CNC(=O)C1CCCO1 (stereo unspecified) | -13.5
6 | Cc1nc(C)c(CNC(=O)NC(c2nnc3n2CCC3)C(C)C)s1 (stereo unspecified) | -1.79
7 | CCN(CC1CN(CC2CCC2)CCO1)c1cccnn1 (stereo unspecified) | 2.82
8 | CCCc1nc(NCCOC)c2c(n1)c(C)nn2CC | 3.36
9 | Cc1ccsc1CNC1CCCN(Cc2noc(C3CC3)n2)C1 (stereo unspecified) | -4.98
10 | Cc1nnc(SCCNc2cc(C3CC3)ncn2)s1 | -6.67
11 | COc1cccc(CN2CCC3(CCN(C(=O)C4CC=CC4)CC3)C2)c1 | -0.602
12 | Cn1cc(Cl)c(C(=O)N2CCCN(C3Cc4ccccc4C3)CC2)n1 | -4.86
13 | O=C(Nc1cccnc1)[C@@H]1CCO[C@@H]2CCN(Cc3cccnc3)C[C@@H]21 | 4.78
14 | COCCN1C[C@H]2[C@@H](C1)N(Cc1ccc(C)o1)CC[C@H]2OC | -8.34
15 | O=S(=O)(C1CC1)N1C[C@H](Oc2ccccn2)[C@H]2OCCC[C@H]21 | -3.7
16 | CN(C)C(=O)CC1CC2(CCN(Cc3ccco3)CC2)c2ccccc21 (stereo unspecified) | -11.3
17 | COC(=O)NCC(=O)NC(c1ccc(Cl)cc1)C(F)(F)F (stereo unspecified) | 9.09
18 | O=C(NCCc1nccs1)C(c1ccccc1)n1cnnn1 (stereo unspecified) | 5.28
19 | Cc1cnn(CC2CCCN2C(=O)c2c(F)cccc2Cl)c1 (stereo unspecified) | -29.1
20 | CC(C)N1CCC(CC(=O)N(C)CC(=O)c2ccc(O)cc2)CC1 | 5.21
21 | CC(C)(O)c1cn(C[C@H]2C[C@@H]3CCN2C[C@@H]3C(=O)N2CCOCC2)nn1 | 3.49

Row | SMILES | cytotoxicity at 10 µM [%]
22 | CS(=O)(=O)N1CCC(c2cncc(Cl)n2)CC1 | 16
23 | CC(=O)NCc1nc(CC(C)C)nn1-c1cccc(C)c1 | 6.54
24 | Fc1ccc2c(C3=CCN(Cc4nnc(C5CCC5)o4)CC3)c[nH]c2c1 | -0.302
25 | COc1ccccc1C(C)NC(=O)N1CCC(n2cncn2)CC1 (stereo unspecified) | 2.85
26 | Cn1ccc(CN2CCC(Cc3ccccc3)CC2)cc1=O | 1.78
27 | CC(NC(=O)C1CCN(C(C)C)CC1)c1nncn1C1CCCC1 (stereo unspecified) | -6.93
28 | c1ccc(CCNc2ncnc3c2CCN(Cc2c[nH]cn2)CC3)cc1 | 3.16
29 | CNC(=O)C(C)CN(C)C(=O)Nc1cc(F)cc(Br)c1 (stereo unspecified) | 4.25
30 | Cc1cc(CNC(=O)N2CCN(c3ccccc3)CC2)no1 | 5.27
31 | Cc1cc(NC(=O)c2ccc(CN3CC[C@H](O)C3)cc2)ccc1F | 4.5
32 | Cc1cn2nc(N3CCCC3Cn3nc(C)cc3C)sc2n1 (stereo unspecified) | -1.32
33 | CC(C)NC(=O)N1CCCC2(CCCCN2)C1 (stereo unspecified) | 11.4
34 | CNC(=O)[C@@]12CCO[C@@H]1CCN(S(=O)(=O)c1ccc(C)cc1)C2 | -69.9
35 | COc1ccccc1OCC(=O)NS(=O)(=O)c1ccc(F)cc1F | 8.68
36 | Cc1ccc(Cl)cc1-n1nnnc1C1(N2CCCC2)CCCCC1 | 18.9
37 | CN1C[C@@H]2CN(Cc3ccsc3)CCC[C@]2(C(=O)O)C1 | -141
38 | CCN(c1ccsc1C(=O)N1CCC(C)CC1)S(=O)(=O)c1ccccc1 | 14.7
39 | CSCC(=O)Nc1ncn(Cc2cccc(Br)c2)n1 | -12
40 | Cc1nnc([C@@H]2CC[C@@H]3[C@@H](CCN3S(=O)(=O)c3cccnc3)O2)o1 | 0.462
41 | COc1cc(C)nc(N2CCN(C(=O)CCn3cc(C)cn3)CC2)n1 | -3.56
42 | Cn1ccnc1CNC(=O)CC1CCCCO1 (stereo unspecified) | 1.24

Row | SMILES | cytotoxicity at 10 µM [%]
43 | CCOC(=O)C1CN(S(=O)(=O)C2CC2)Cc2ncn(CC)c21 (stereo unspecified) | 6.71
44 | CC(C)CNC(=O)c1cccc(Oc2ccc3nncn3n2)c1 | -1.95
45 | CCc1noc(CN(C)C(=O)C2COc3ccccc3C2)n1 (stereo unspecified) | 1.3
46 | COc1ncnc(N(C)C)c1NC(=O)Cc1cc(F)ccc1F | -2.67
47 | COc1cc(CN2CCCC2)ccc1OC12CCCN(CC1)C2 (stereo unspecified) | -2.87
48 | COc1cccc(C2CCN2C(=O)c2cc(C(C)C)on2)c1 (stereo unspecified) | -2.96
49 | Cn1cccc1CN1CCC2(CCCN(C(=O)c3cnccn3)C2)C1 (stereo unspecified) | -6.36
50 | Fc1cccc(-n2ccc(CN3CCCC3Cn3cccn3)n2)c1 (stereo unspecified) | -13.1
51 | COc1cc(CN(C)Cc2ccncc2)c(SC)cc1OC | 5.54
52 | CC(C)Oc1ccc(CN2CCCC(N3CCCC3)C2)cc1CO (stereo unspecified) | 0.271
53 | c1ccc(CCc2n[nH]c(C3CCOC3)n2)cc1 (stereo unspecified) | 2.78
54 | CC(C)CN1CCC(NC(=O)N(C)Cc2csc3ccccc23)CC1 | -52.9
55 | CC(C)(CO)Nc1cc(-c2cn[nH]c2)ncn1 | -1.44
56 | O=C(NCCc1ccn(-c2ccc(F)cc2)n1)C1CCCO1 (stereo unspecified) | -0.198
57 | Cc1cccn2cc(CC(=O)N(CCN(C)C)CC3CCCO3)nc12 (stereo unspecified) | 0.462
58 | Cn1ccc(C2CCCCN2C(=O)c2cccc(-n3cccn3)c2)n1 (stereo unspecified) | -0.874
59 | O=C([C@H]1C[C@H]2OCC[C@H]2N(CC2CC2)C1)N1CCCCO1 | -69.2
60 | COCCN(C)Cc1nc(-c2cccc(F)c2F)oc1C | 2.56
61 | Cc1cc(C(=O)N(C)S(C)(=O)=O)ccc1F | -38.4
62 | COCC(=O)N1C[C@H]2CNC[C@@]2(C(=O)NCc2c(C)noc2C)C1 | 0.753
63 | COCC(=O)N1CCC2(CCC(C(=O)N3CCCC3)O2)CC1 (stereo unspecified) | -1.63

Row | SMILES | cytotoxicity at 10 µM [%]
64 | Cn1cc(C(=O)Nc2ccc(CN3CCOCC3)cn2)cn1 | 6.95
65 | CCOc1ccccc1OC1CCN(C(=O)c2cnsn2)CC1 | 0.32
66 | CCOCCC(=O)N1CCCN(c2ccccc2C)CC1 | -7.68
67 | Cc1ccc(C(=O)N2CCC3(CCCN(c4ccc(C)nn4)C3)C2)cn1 (stereo unspecified) | -112
68 | CC(NC1(CNC(=O)CC2CCCC2)CCOCC1)c1ccccc1 (stereo unspecified) | -1.67
69 | CC(CS(C)(=O)=O)N(C(=O)c1ccc(Cl)s1)C1CC1 (stereo unspecified) | 1.51
70 | CC(C)COCC1CN(C(=O)c2cscn2)Cc2ncn(C)c21 (stereo unspecified) | -109
71 | Cc1ccc(CN2CC[C@H]3[C@H]2CC(=O)N3c2ccsc2)o1 | 1.12
72 | Cc1cc(C(=O)NCCCn2nccc2C2CC2)c(=O)[nH]c1C | 9
73 | COc1ccc(C2=NOC(CC#N)C2)cc1 (stereo unspecified) | 1.52
74 | Cc1c(C(=O)N2CCCC(O)(CN(C)C)CC2)c2cc(O)ccc2n1C (stereo unspecified) | -119
75 | Cc1nc(CN2CCC(CNC(=O)C3(C#N)CCCC3)CC2)oc1C | 1.29
76 | Cc1ccccc1CN(C)C(=O)CCc1nc(-c2nnc[nH]2)no1 | -42.1
77 | Cn1ccnc1C(=O)N[C@@H]1CN(Cc2ccoc2)[C@@H]2CCCO[C@@H]21 | -99.9
78 | COc1ccc(-c2nc(CC(=O)N(C)CCC#N)cs2)cc1OC | 0.19
79 | CN(C)CC(=O)N1CCCC2(CCC(=O)N(CCc3c[nH]cn3)C2)C1 (stereo unspecified) | -8.77
80 | O=C(c1c[nH]c(=O)c(Cl)c1)N1C[C@H]2CC[C@@H](C1)N(CC1CCC1)C2 | -153
81 | Cc1cc(NC(=O)CCNC(C)(C)c2nc(C)c(C)s2)no1 | 11.7

— ChEMBL document CHEMBL4513216, “Probing the Open Global Health Chemical Diversity Library for Multistage-Active Starting Points for Next-Generation Antimalarials” (ACS Infect Dis, 2020)
